# Experimental data published in ChEMBL document CHEMBL1126705, “16 beta-([18F]fluoro)estrogens: systematic investigation of a new series of fluorine-18-labeled estrogens as potential imaging agents for estrogen-receptor-positive breast tumors” (J Med Chem, 1993).
# How the values were obtained:
# Rattus norvegicus [1] = test: Tested in vivo for the biodistribution in rat uterus/muscle after 3 hours following an intravenous dose of 120 microCi of drug in 10%ethanol saline; format: ADME, organism-based, Muscle tissue
# Method in brief: (§1)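 Female Sprague-Dawley rats, 25 days old (~40–53 g), ether-anesthetized, given the 18F-labeled estrogen iv via femoral vein in 10% ethanol saline. […] Others were sacrificed by decapitation at 1 or 3 h. Blood and organs were excised, weighed and gamma counted as % injected dose/g, mean ± SD, typically n = 5 (4–6).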
# Rattus norvegicus [2] = test: Tested in vivo for the biodistribution in rat uterus/muscle at 1 hour after intravenous dose of 120 microCi of drug in 10%ethanol saline; format: ADME, organism-based, Muscle tissue; method in brief: as §1
# Rattus norvegicus [3] = test: Tested in vivo for the biodistribution in rat uterus/muscle at 1 hour after intravenous dose of 120 microCi of the drug and 15 micro g of estradiol; format: ADME, organism-based, Muscle tissue; method in brief: as §1
# Rattus norvegicus [4] = test: Tested in vivo for the biodistribution in rat uterus at 1 hour after intravenous dose of 120 microCi of drug in 10%ethanol saline; format: ADME, organism-based
# Method in brief: (§2)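 Immature (25-day-old) female Sprague-Dawley rats, ether-anesthetized, given the fluorine-18-labeled estrogen by femoral vein injection in 10% ethanol saline. […] Other groups were killed by decapitation at 1 or 3 h. Blood and organs were weighed and gamma-counted. Data are % injected dose/g, mean ± SD, typically n = 5 per group.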
# Rattus norvegicus [5] = test: Tested in vivo for the biodistribution in blood of female rat after 3 hours following an intravenous dose of 120 microCi of drug in 10%ethanol saline; format: ADME, organism-based
# Method in brief: (§3)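 Female Sprague-Dawley rats (25 days old, 40 g) under ether received 120 μCi of tracer iv (femoral vein; effective specific activity 1306 Ci/mmol) in 10% ethanol saline. They were decapitated at 1 h (n = 6) or 3 h (n = 5). Tissues were weighed and gamma-counted, reported as % injected dose/g, mean ± SD.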
# Rattus norvegicus [6] = test: Tested in vivo for the biodistribution in rat bone at 1 hour after intravenous dose of 120 microCi of the drug and 15 ug of estradiol; format: ADME, organism-based, Bone element
# Rattus norvegicus [7] = test: Tested in vivo for the biodistribution in rat fat after 3 hours following an intravenous dose of 120 microCi of drug in 10%ethanol saline; format: ADME, organism-based, Adipose tissue; method in brief: as §3
# Rattus norvegicus [8] = test: Tested in vivo for the biodistribution in rat ovaries after 3 hours following an intravenous dose of 120 microCi of drug in 10%ethanol saline; format: ADME, organism-based, Female gonad; method in brief: as §2
# Rattus norvegicus [9] = test: Tested in vivo for the biodistribution in rat muscle at 1 hour after intravenous dose of 120 microCi of the drug and 15 ug of estradiol; format: ADME, organism-based, Muscle tissue; method in brief: as §2
# Rattus norvegicus [10] = test: Tested in vivo for the biodistribution in rat fat at 1 hour after intravenous dose of 120 microCi of drug in 10%ethanol saline; format: ADME, organism-based, Adipose tissue; method in brief: as §3
# Rattus norvegicus [11] = test: Tested in vivo for the biodistribution in rat uterus after 3 hours following an intravenous dose of 120 microCi of drug in 10%ethanol saline; format: ADME, organism-based; method in brief: as §2
# Rattus norvegicus [12] = test: Tested in vivo for the biodistribution in rat uterus at 1 hour after intravenous dose of 120 microCi of the drug and 15 micro g of estradiol; format: ADME, organism-based; method in brief: as §2
# Rattus norvegicus [13] = test: Tested in vivo for the biodistribution in rat uterus/blood after 3 hours following an intravenous dose of 120 microCi of drug in 10%ethanol saline; format: ADME, organism-based; method in brief: as §1
# Rattus norvegicus [14] = test: Tested in vivo for the biodistribution in rat uterus/blood at 1 hour after intravenous dose of 120 microCi of the drug and 15 ug of estradiol; format: ADME, organism-based; method in brief: as §1
# Rattus norvegicus [15] = test: Tested in vivo for the biodistribution in blood of female rat at 1 hour after intravenous dose of 120 microCi of drug in 10%ethanol saline; format: ADME, organism-based; method in brief: as §3
# Rattus norvegicus [16] = test: Tested in vivo for the biodistribution in blood of female rat at 1 hour after intravenous dose of 120 microCi of the drug and 15 u g of estradiol; format: ADME, organism-based
# Rattus norvegicus [17] = test: Tested in vivo for the biodistribution in rat kidney after 3 hours following an intravenous dose of 120 microCi of drug in 10%ethanol saline; format: ADME, organism-based; method in brief: as §3
# Rattus norvegicus [18] = test: Tested in vivo for the biodistribution in rat kidney at 1 hour after intravenous dose of 120 microCi of drug in 10%ethanol saline; format: ADME, organism-based; method in brief: as §3
# Rattus norvegicus [19] = test: Tested in vivo for the biodistribution in rat uterus/blood at 1 hour after intravenous dose of 120 microCi of drug in 10%ethanol saline; format: ADME, organism-based; method in brief: as §1
# Rattus norvegicus [20] = test: Tested in vivo for the biodistribution in rat liver at 1 hour after intravenous dose of 120 microCi of the drug and 15 u g of estradiol; format: ADME, organism-based; method in brief: as §2
# Rattus norvegicus [21] = test: Tested in vivo for the biodistribution in rat liver after 3 hours following an intravenous dose of 120 microCi of drug in 10%ethanol saline; format: ADME, organism-based; method in brief: as §2
# Rattus norvegicus [22] = test: Tested in vivo for the biodistribution in rat liver at 1 hour after intravenous dose of 120 microCi of drug in 10%ethanol saline; format: ADME, organism-based; method in brief: as §2
# Rattus norvegicus [23] = test: Tested in vivo for the biodistribution in rat muscle after 3 hours following an intravenous dose of 120 microCi of drug in 10%ethanol saline; format: ADME, organism-based, Muscle tissue; method in brief: as §2
# Rattus norvegicus [24] = test: Tested in vivo for the biodistribution in rat ovaries at 1 hour after intravenous dose of 120 microCi of drug in 10%ethanol saline; format: ADME, organism-based, Female gonad; method in brief: as §2
# Rattus norvegicus [25] = test: Tested in vivo for the biodistribution in rat ovaries at 1 hour after intravenous dose of 120 microCi of the drug and 15 ug of estradiol; format: ADME, organism-based, Female gonad; method in brief: as §2
# [26] = Partition coefficient (logP); format: physicochemical; settings: octanol/water
# Method in brief: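 Octanol/water log P estimated from log k'w measured by reversed-phase HPLC (Minick method) on a C8 silica column.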
# Rattus norvegicus [27] = test: Tested in vivo for the biodistribution in rat bone after 3 hours following an intravenous dose of 120 microCi of drug in 10%ethanol saline; format: ADME, organism-based, Bone element; method in brief: as §3
# Rattus norvegicus [28] = test: Tested in vivo for the biodistribution in rat fat at 1 hour after intravenous dose of 120 microCi of the drug and 15 micro g of estradiol; format: ADME, organism-based, Adipose tissue
# Rattus norvegicus [29] = test: Tested in vivo for the biodistribution in rat kidney at 1 hour after intravenous dose of 120 microCi of the drug and 15 u g of estradiol; format: ADME, organism-based
# [30] = target: T1, Alpha-fetoprotein (Rattus norvegicus) (UniProt P02773); test: Relative binding affinity for Alphafetoprotein
# T1 sequence (whole entry): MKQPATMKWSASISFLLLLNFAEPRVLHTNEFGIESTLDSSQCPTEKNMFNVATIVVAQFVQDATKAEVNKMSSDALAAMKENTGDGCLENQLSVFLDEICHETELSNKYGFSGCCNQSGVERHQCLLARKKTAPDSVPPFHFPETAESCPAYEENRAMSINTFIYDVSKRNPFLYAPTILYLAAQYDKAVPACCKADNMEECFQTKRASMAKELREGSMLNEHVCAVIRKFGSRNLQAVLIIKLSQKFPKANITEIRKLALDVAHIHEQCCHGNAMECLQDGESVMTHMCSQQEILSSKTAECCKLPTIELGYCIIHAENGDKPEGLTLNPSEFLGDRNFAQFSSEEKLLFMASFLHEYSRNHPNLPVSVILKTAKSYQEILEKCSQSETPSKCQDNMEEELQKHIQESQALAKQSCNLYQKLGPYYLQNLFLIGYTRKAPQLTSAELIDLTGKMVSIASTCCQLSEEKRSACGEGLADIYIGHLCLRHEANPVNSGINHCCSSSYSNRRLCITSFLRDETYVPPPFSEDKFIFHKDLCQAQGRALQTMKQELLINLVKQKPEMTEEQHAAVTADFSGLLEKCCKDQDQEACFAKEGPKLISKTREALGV
# [31] = target: T2, Sex hormone-binding globulin (Homo sapiens) (UniProt P04278); test: Relative binding affinity against sex steroid binding protein (SBP)
# T2 sequence (whole entry): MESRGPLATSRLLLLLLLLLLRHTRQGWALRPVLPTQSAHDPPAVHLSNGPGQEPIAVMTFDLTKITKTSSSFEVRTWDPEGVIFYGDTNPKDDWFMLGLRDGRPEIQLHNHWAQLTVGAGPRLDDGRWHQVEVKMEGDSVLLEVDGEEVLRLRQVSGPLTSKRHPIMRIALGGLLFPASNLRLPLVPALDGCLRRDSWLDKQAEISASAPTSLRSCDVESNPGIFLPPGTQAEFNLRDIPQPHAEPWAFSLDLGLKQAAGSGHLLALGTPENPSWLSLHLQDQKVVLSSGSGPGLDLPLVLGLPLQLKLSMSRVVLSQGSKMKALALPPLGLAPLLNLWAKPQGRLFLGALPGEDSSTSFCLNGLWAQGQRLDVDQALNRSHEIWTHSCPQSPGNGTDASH
# Rattus norvegicus [32] = test: Tested in vivo for the biodistribution in rat bone at 1 hour after intravenous dose of 120 microCi of drug in 10%ethanol saline; format: ADME, organism-based, Bone element; method in brief: as §3
# Rattus norvegicus [33] = test: Tested in vivo for the biodistribution in rat muscle at 1 hour after intravenous dose of 120 microCi of drug in 10%ethanol saline; format: ADME, organism-based, Muscle tissue; method in brief: as §2
# [34] = target: T3, Estrogen receptor (Rattus norvegicus) (UniProt P06211+Q62986)
# [35] = target: T3, Estrogen receptor (Rattus norvegicus); remark: listed apart in the source
smiles,measurement,setting,value
C[C@]12CC[C@@H]3c4ccc(O)cc4CC[C@H]3[C@@H]1C[C@H](F)[C@@H]2O,Injected,Rattus norvegicus [1],9.05%
same,Injected,Rattus norvegicus [2],15.22%
same,Injected,Rattus norvegicus [3],2.685%
same,Injected,Rattus norvegicus [4],4.994%
same,Injected,Rattus norvegicus [5],0.534%
same,Injected,Rattus norvegicus [6],1.216%
same,Injected,Rattus norvegicus [7],0.131%
same,Injected,Rattus norvegicus [8],0.615%
same,Injected,Rattus norvegicus [9],0.466%
same,Injected,Rattus norvegicus [10],0.31%
same,Injected,Rattus norvegicus [11],1.176%
same,Injected,Rattus norvegicus [12],1.257%
same,Injected,Rattus norvegicus [13],2.273%
same,Injected,Rattus norvegicus [14],0.857%
same,Injected,Rattus norvegicus [15],0.949%
same,Injected,Rattus norvegicus [16],1.486%
same,Injected,Rattus norvegicus [17],0.821%
same,Injected,Rattus norvegicus [18],2.051%
same,Injected (dose/g),Rattus norvegicus [19],5.631%
same,Injected,Rattus norvegicus [20],3.771%
same,Injected (dose/g),Rattus norvegicus [21],1.483%
same,Injected (dose/g),Rattus norvegicus [22],2.957%
same,Injected (dose/g),Rattus norvegicus [23],0.151%
same,Injected (dose/g),Rattus norvegicus [24],1.91%
same,Injected (dose/g),Rattus norvegicus [25],1.189%
same,logP,[26],2.81
same,Injected (dose/g),Rattus norvegicus [27],1.201%
same,Injected (dose/g),Rattus norvegicus [28],0.391%
same,Injected (dose/g),Rattus norvegicus [29],3.388%
same,relative binding affinity (RBA),[30],20
same,relative binding affinity (RBA),[31],8.9
same,Injected (dose/g),Rattus norvegicus [32],1.008%
same,Injected (dose/g),Rattus norvegicus [33],0.402%
same,NSB,[34],0.63
same,BSI,[35],19
